# Results: ChEMBL document CHEMBL1212825, “Synthesis and structure-activity relationships of N-(2-oxo-3-oxetanyl)amides as N-acylethanolamine-hydrolyzing acid amidase inhibitors” (J Med Chem, 2010)
# The source made the active and inactive calls. No cut-off for these calls is given here.
# Legend:
# [1] = target: T1, N-acylethanolamine-hydrolyzing acid amidase (Rattus norvegicus, UniProt Q5KTC7); experiment: Inhibition of rat recombinant NAAA expressed in HEK293 cells after 30 mins; format: cell-based
# T1 sequence (Q5KTC7 whole entry): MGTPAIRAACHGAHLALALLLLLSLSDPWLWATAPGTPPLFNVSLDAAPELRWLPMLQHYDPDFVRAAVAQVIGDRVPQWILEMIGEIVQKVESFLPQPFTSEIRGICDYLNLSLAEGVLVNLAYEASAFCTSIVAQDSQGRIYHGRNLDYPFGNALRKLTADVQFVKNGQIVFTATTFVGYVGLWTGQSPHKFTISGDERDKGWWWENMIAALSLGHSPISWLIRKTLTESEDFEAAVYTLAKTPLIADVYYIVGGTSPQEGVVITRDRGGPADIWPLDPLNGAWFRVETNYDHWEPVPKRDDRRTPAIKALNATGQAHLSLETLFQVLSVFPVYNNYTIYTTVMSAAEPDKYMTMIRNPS
# In short: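 Rat NAAA (full-length coding sequence cloned from rat brain cDNA, Flag-tagged) stably expressed in HEK293 cells, selected with G418 0.3 mg/mL. Enzyme taken as 105,000 g supernatant after freeze-thaw of the 12,000 g pellet. Incubated at 37 °C for 30 min in 50 mM sodium hydrogen phosphate pH 5.0 with 0.1% Triton X-100, 3 mM DTT and 50 μM heptadecenoylethanolamide substrate. IC50 reported.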
# Mus musculus [2] = experiment: Antiinflammatory activity in polyethylene sponges implanted mouse assessed as inhibition of carrageenan-induced reduction of palmitoylethanolamine level compound administered into sponges; format: functional, organism-based
# In short: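 Mice received subcutaneous polyethylene sponges (1 cm3, 2 per mouse) under dorsal skin. Each sponge was instilled with carrageenan 1.0% in 90 μL sterile saline plus drug or vehicle (DMSO, 10 μL/sponge), with drugs given over a range of doses. PEA measured by LC/MS.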
# Mus musculus [3] = experiment: Antiinflammatory activity in polyethylene sponges implanted mouse assessed as reduction of carrageenan-induced leukocyte infiltration compound administered into sponges; format: functional, organism-based
# [4] = target: T2, N-acylethanolamine-hydrolyzing acid amidase (Rattus norvegicus) (UniProt Q5KTC7); experiment: Inhibition of rat recombinant NAAA expressed in HEK293 cells assessed as recovered initial enzyme activity at 10 uM after 12 hrs of dialysis; values are per cent of control
# T2 sequence (whole entry): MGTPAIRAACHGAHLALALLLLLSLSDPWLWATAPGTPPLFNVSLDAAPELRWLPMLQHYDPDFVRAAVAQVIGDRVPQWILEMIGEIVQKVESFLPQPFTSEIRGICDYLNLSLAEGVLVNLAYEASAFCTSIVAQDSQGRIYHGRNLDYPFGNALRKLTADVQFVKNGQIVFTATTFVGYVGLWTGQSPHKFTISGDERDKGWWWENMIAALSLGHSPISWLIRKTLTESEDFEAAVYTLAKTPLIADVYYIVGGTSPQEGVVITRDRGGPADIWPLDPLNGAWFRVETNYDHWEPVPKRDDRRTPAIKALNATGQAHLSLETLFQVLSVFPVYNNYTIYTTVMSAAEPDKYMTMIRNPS
# [5] = substrate: O=C(N[C@H]1COC1=O)c1ccc(-c2ccccc2)cc1; details: Rattus norvegicus; HEK293; 100 nM
# [6] = substrate: O=C(N[C@H]1COC1=O)c1ccc(-c2ccccc2)cc1; details: Rattus norvegicus; HEK293; 100 nM; remark: listed apart in the source
# [7] = substrate: O=C(N[C@H]1COC1=O)c1ccc(-c2ccccc2)cc1; details: Rattus norvegicus; HEK293; 200 nM
# [8] = substrate: O=C(N[C@H]1COC1=O)c1ccc(-c2ccccc2)cc1; details: Rattus norvegicus; HEK293; 200 nM; remark: listed apart in the source
IC50 [1],Molecule,also measured
400 nM,COc1ccc2cc(C(=O)N[C@H]3COC3=O)ccc2c1,
300 nM,CCOC(=O)c1ccc2cc(C(=O)N[C@H]3COC3=O)ccc2c1,
1500 nM,O=C(CCCCCCc1ccccc1)N[C@H]1COC1=O,
90 nM,O=C(N[C@H]1COC1=O)c1ccc(OCc2ccccc2)cc1,
> 100000 nM,O=C(CCc1ccccc1)N[C@@H](CO)C(=O)O,
50000 nM,O=C(N[C@H]1COC1=O)c1cccc2ccccc12,
1850 nM,O=C(Cc1ccccc1)N[C@H]1COC1=O,
460 nM,CCCCCCC(=O)N[C@H]1COC1=O,
160 nM,O=C(N[C@H]1COC1=O)c1ccc2ccccc2c1,
3200 nM,O=C(N[C@@H]1COC1=O)c1ccc2ccccc2c1,
> 100000 nM,C[C@H]1OC(=O)[C@H]1NC(=O)CCc1ccccc1,
> 100000 nM,O=C(N[C@H]1CCOC1=O)c1ccc2ccccc2c1,
> 100000 nM,O=C(CCc1ccccc1)N[C@H]1CCOC1=O,
,O=C(CCc1ccccc1)N[C@H]1COC1=O,Activity (Mus musculus [2]): Dose-dependent effect; Activity (Mus musculus [3]): Active; residual activity [4]: 44%
102 nM,CCc1ccc(C(=O)N[C@H]2COC2=O)cc1,
6000 nM,O=C(CCc1ccccc1)N[C@@H]1COC1=O,
300 nM,O=C(N[C@H]1COC1=O)c1ccc(C(=O)Oc2ccccc2)cc1,
> 100000 nM,O=C(CCc1ccccc1)NC1CCC1,
3200 nM,C[C@@H]1OC(=O)[C@@H]1NC(=O)CCc1ccccc1,
4400 nM,O=C(N[C@H]1COC1=O)c1cccc(-c2ccccc2)c1,
,O=C(N[C@H]1COC1=O)c1ccc(-c2ccccc2)cc1,Activity (Mus musculus [2]): Dose-dependent effect; Activity (Mus musculus [3]): Active
1700 nM,O=C(N[C@H]1COC1=O)c1ccccc1,
2960 nM,O=C(N[C@H]1COC1=O)OCc1ccccc1,
11000 nM,O=C1OCC1CCCCc1ccccc1 (racemic),
,"N-acylethanolamine-hydrolyzing acid amidase (Rattus norvegicus), Q5KTC7 (protein) MGTPAIRAACHGAHLALALLLLLSLSDPWLWATAPGTPPLFNVSLDAAPELRWLPMLQHYDPDFVRAAVAQVIGDRVPQWILEMIGEIVQKVESFLPQPFTSEIRGICDYLNLSLAEGVLVNLAYEASAFCTSIVAQDSQGRIYHGRNLDYPFGNALRKLTADVQFVKNGQIVFTATTFVGYVGLWTGQSPHKFTISGDERDKGWWWENMIAALSLGHSPISWLIRKTLTESEDFEAAVYTLAKTPLIADVYYIVGGTSPQEGVVITRDRGGPADIWPLDPLNGAWFRVETNYDHWEPVPKRDDRRTPAIKALNATGQAHLSLETLFQVLSVFPVYNNYTIYTTVMSAAEPDKYMTMIRNPS",Km [5]: 129 µM; Vmax [6]: 10.8 nmol/min; Km [7]: 156 µM; Vmax [8]: 6.2 nmol/min
